Compound activity deposited in PubChem by several laboratories.
Tn7 DDE FP: inhibitors of Tn7 peptide binding to fibrin DD(E), primary screen, biochemical, fluorescence polarization, human fibrin, Tn7 probe; inhibition, % at 8.3 µM; actives 0.13% (n = 370,000); Fibrinogen beta chain (Homo sapiens), P02675; AID 720508, 2013; FP displacement of FITC-Tn7 peptide from fibrin DD(E); 0% = median of compound wells per plate;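 active = inhibition above the mean of compounds falling within the control limits plus 3 SD of them, cut at about 14% in these data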
Target sequence (P02675 whole entry, looked up): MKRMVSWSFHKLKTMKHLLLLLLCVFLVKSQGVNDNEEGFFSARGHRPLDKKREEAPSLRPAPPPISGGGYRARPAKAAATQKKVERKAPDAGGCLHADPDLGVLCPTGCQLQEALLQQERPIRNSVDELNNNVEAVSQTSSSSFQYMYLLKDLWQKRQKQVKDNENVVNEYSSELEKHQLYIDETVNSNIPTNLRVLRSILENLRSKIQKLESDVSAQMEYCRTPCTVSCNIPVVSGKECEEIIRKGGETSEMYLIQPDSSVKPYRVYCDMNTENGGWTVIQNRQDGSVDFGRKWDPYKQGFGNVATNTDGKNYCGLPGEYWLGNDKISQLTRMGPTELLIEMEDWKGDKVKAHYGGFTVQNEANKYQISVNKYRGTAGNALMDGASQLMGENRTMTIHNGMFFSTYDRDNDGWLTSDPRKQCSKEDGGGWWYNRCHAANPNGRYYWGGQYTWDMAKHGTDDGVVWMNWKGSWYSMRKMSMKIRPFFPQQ
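System: human fibrin DD(E); quantity: Fibrin-DD(E) at 2 µM final; also added: fluorescent Tn7 probe at 0.1 µM; compound dosing: single nominal test concentration of 8.3 µM per compound; schedule: 10 min preincubation, 3 h with tracer, room temperature; detection: fluorescence polarization of the labelled Tn7 tracer; repeats: one replicate per compound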
GRK2 inh: compounds blocking aptamer binding on GRK2 – biochemical, human GRK2, bead flow cytometry, HTS, primary screen. FAM-aptamer displacement from GRK2. inhibition of aptamer binding, % at 10 µM. actives 0.59% (n = 330,000);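 active = inhibition of aptamer binding above 40%, roughly 3 SD of noise, on plates passing a quality check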;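 also: median bead fluorescence of bound FAM aptamer so fluorescent compounds give negative values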
CAL PDZ FP-1: untagged CAL PDZ binding inhibitors, primary screen, biochemical, fluorescence polarization, HTS. purified CAL PDZ, TMR-peptide fluorescence polarization, 1 h. inhibition, % at 24.9 µM. actives 0.92% (n = 300,000);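 active = mean inhibition of at least 30% with at least half of replicates also reaching 30%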
CAL PDZ FP-2: CAL PDZ peptide-binding inhibitors, primary screen, biochemical, fluorescence polarization, Cer-tagged CAL PDZ, HTS. Golgi-associated PDZ and coiled-coil motif-containing protein (Homo sapiens), Q9HD26. purified CAL PDZ, TMR-peptide fluorescence polarization, 1 h. inhibition, % at 20 µM. actives 0.02% (n = 330,000). AID 504414, 2011;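 active = highest replicate inhibition of at least 40%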
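System: purified tagged CAL PDZ domain construct (CerCALP). Schedule: 1 h incubation at room temperature before polarization reading. Medium: 25 mM sodium phosphate pH 7.4, 150 mM NaCl, TCEP, IgG, Thesit. Read-out: percent inhibition from loss of millipolarization. Measured by: FP readout, S and P plane fluorescence. Probe or stimulus: fluorescent TMR peptide probe.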
DDE Tn6 FP inh: inhibitors of Tn6 peptide binding to fibrin DD(E), primary screen, biochemical, fluorescence polarization, human fibrin, Tn6 probe; Fibrinogen beta chain (Homo sapiens), P02675; Fibrin DD(E) TRITC-Tn6 fluorescence polarization displacement; inhibition, % at 8.3 µM; actives 0.21% (n = 370,000); AID 720509, 2013;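 active = inhibition above a per-campaign cutoff: mean of compounds within control limits plus 3 SD, cut at about 15% in these data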
ARNT-TACC3 inh: disruptors of ARNT/TACC3 protein interaction, primary screen, biochemical, AlphaScreen, single concentration. AlphaScreen His-ARNT PAS-B/GST-TACC3 binding, luminescence; TACC3 fragment carries E629A point mutation. inhibition, % at 9.99 µM. AID 623870, 2012. actives 0.66% (n = 390,000). Transforming acidic coiled-coil-containing protein 3 (Homo sapiens), Q9Y6A5;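 active = mean inhibition of replicates at least 50% and at least half of replicates each reaching 50%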
Large screens that a line does not name were inactive. The list is not random: actives were taken first. Their share in the collection is about 1.8%.

C[C@]12CC[C@H](O)C[C@@H]1CC[C@H]1[C@H]3CCC(=O)[C@@]3(C)CC[C@@H]12	none (no result: GRK2 inh, CAL PDZ FP-1, CAL PDZ FP-2, ARNT-TACC3 inh)
COC(=O)C[C@H]1CC[C@@H]2NC[C@H](O)COC[C@H]2O1	none (no result: Tn7 DDE FP, GRK2 inh, CAL PDZ FP-1, CAL PDZ FP-2, DDE Tn6 FP inh)
CCCN1[C@@H]2Cn3c(cccc3=O)[C@H]1[C@@H](C(=O)N(C)C)[C@@H]2CO	none (no result: Tn7 DDE FP, GRK2 inh, CAL PDZ FP-1, CAL PDZ FP-2, DDE Tn6 FP inh)
O=C1NC(=O)C(Nc2ccccc2)C(=O)N1	ARNT-TACC3 inh 33 (no result: GRK2 inh)
COc1ccc(-c2ccc([C@@H]3[C@H]4CN(C(=O)Cc5ccncc5)CCCCN4[C@H]3CO)cc2)cc1	none (no result: Tn7 DDE FP, GRK2 inh, CAL PDZ FP-1, CAL PDZ FP-2, DDE Tn6 FP inh)
CC(=O)O[C@@]12CO[C@@H]1C[C@H](OC1OCC(O)C(O)C1O)[C@@]1(C)C(=O)[C@H](O)C3=C(C)[C@@H](OC(=O)[C@H](O)[C@@H](NC(=O)c4ccccc4)c4ccccc4)C[C@@](O)([C@@H](OC(=O)c4ccccc4)C12)C3(C)C (some centres undefined)	none
COc1ccc(C=C2C(=O)NC(=S)NC2=O)cc1	none (no result: GRK2 inh)
C[C@H](CO)N1C[C@H](C)[C@@H](CN(C)C(=O)Oc2cccc3ccccc23)OCc2cnnn2CCCC1=O	none (no result: Tn7 DDE FP, GRK2 inh, CAL PDZ FP-1, CAL PDZ FP-2, DDE Tn6 FP inh)
C[C@]12CC[C@@H](O)C[C@@H]1CC[C@@H]1[C@@H]2CC[C@]2(C)C(=O)CC[C@@H]12	Tn7 DDE FP 16
O=C1CCN(C(=O)CNC(=O)Cc2ccccc2)CC1	none
CN(C)CC#Cc1ccc([C@@H]2[C@@H](CO)N3CCCCN(C(=O)Cc4ccccn4)C[C@H]23)cc1	none (no result: Tn7 DDE FP, GRK2 inh, CAL PDZ FP-1, CAL PDZ FP-2, DDE Tn6 FP inh)
O=C(Nc1ccc(Cl)cc1)OC1CN2CCC1CC2 (centres undefined)	CAL PDZ FP-1 48
CCn1c(O)c(/C=N/NC(=O)c2ccncc2)c(=O)[nH]c1=S	none (no result: ARNT-TACC3 inh)
CCC(C)n1c(O)c(/C=N/NC(=O)c2ccncc2)c(=O)[nH]c1=S (centres undefined)	ARNT-TACC3 inh 65 (no result: CAL PDZ FP-1)
O=C(N/N=C/c1c(O)n(Cc2ccc(F)cc2)c(=S)[nH]c1=O)c1ccncc1	ARNT-TACC3 inh 61
CCCCCC(=O)N[C@@H](c1ccccc1)[C@@H](O)C(=O)O[C@H]1C[C@@]2(O)[C@@H](OC(=O)c3ccccc3)C3[C@](C)(C(=O)[C@H](O)C(=C1C)C2(C)C)[C@@H](OC1OCC(O)C(O)C1O)C[C@H]1OC[C@@]31OC(C)=O (some centres undefined)	ARNT-TACC3 inh 57
N#Cc1ccc(NC(=S)N2Cc3cc(Br)ccc3-n3nncc3C2)cc1	none (no result: GRK2 inh, CAL PDZ FP-1, CAL PDZ FP-2, ARNT-TACC3 inh)
Cc1ccccc1N1C(=O)/C(=C/c2ccco2)C(=O)NC1=S	GRK2 inh 100 (no result: Tn7 DDE FP, CAL PDZ FP-1, CAL PDZ FP-2, DDE Tn6 FP inh, ARNT-TACC3 inh)
O=C1NC(=S)NC(=O)C1=Cc1cccc2cc3ccccc3cc12	ARNT-TACC3 inh 21 (no result: GRK2 inh)
CCN(CC)C(=O)c1ccc2c(c1)C1C=CCC1C(C(=O)O)N2 (centres undefined)	ARNT-TACC3 inh 13
CN1[C@@H](CO)[C@@H]2c3ccccc3NC[C@@H]21	none (no result: Tn7 DDE FP, GRK2 inh, CAL PDZ FP-1, CAL PDZ FP-2, DDE Tn6 FP inh)
CC(NC(=O)Cc1cccc2ccccc12)C(=O)N1CCC(=O)CC1 (centres undefined)	CAL PDZ FP-1 47
Clc1ccc(C(Cl)(Cl)Cl)c(Cl)c1	CAL PDZ FP-1 71 (no result: ARNT-TACC3 inh)
COc1ccc(-c2cc(=NCCCCCC(=O)O)c3cc(C)ccc3o2)cc1	ARNT-TACC3 inh 61 (no result: GRK2 inh)
CCN(CC)C(=O)c1ccc(NC(=S)NC(=O)CCc2ccccc2)cc1	none
CCN(CC)C(=O)c1ccc(NC(=O)CCCSc2ccccc2)cc1	CAL PDZ FP-1 80
